Columns and labels:
[1] = tested on: Rattus norvegicus; experiment: Effect on latency to enter dark chamber after administration of 1 mg/kg of the compound; assay type: functional
Outline: (§1)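 Rats (180-200 g), scopolamine-induced amnesia in a step-through passive avoidance task. Scopolamine 2 mg/kg ip 15 min before training; test substance suspended in 0.5% Tween-80, given ip at 1 or 10 mg/kg 30 min before training; vehicle controls. Retention tested 24 h later: latency to enter dark chamber (max 180 s) and % animals not entering. n=12 per group.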

[2] = tested on: Rattus norvegicus; experiment: Effect on increase in reflex latent time after administration of 1 mg/kg of the compound; assay type: functional; outline: as §1
[3] = tested on: Rattus norvegicus; experiment: Effect on number of animals not entering the dark chamber after administration of 10 mg/kg of the compound
[4] = tested on: Rattus norvegicus; experiment: Effect on increase in reflex latent time after administration of 10 mg/kg of the compound; assay type: functional; outline: as §1
[5] = tested on: Rattus norvegicus; experiment: Effect on increase in reflex latent time after administration of 600 mg/kg of the compound; assay type: functional
[6] = species: Rattus norvegicus; experiment: […]; assay type: functional; settings: dose 400 mg/kg
[7] = tested on: Rattus norvegicus; experiment: Effect on increase in reflex latent time after administration of 400 mg/kg of the compound; assay type: functional

SMILES | Number [1] [%] | Time [1] [s] | Time [2] [s] | Number [3] [%] | Number [4] [%] | Number [5] [%] | Number [6] [%] | Time [7] [s]
Oc1ccc(/C=N/c2nc3ccccc3s2)cc1 | 58 | 15 | 104 | 0 | – | – | – | –
CC(=O)N1CCOC1c1cccc(Cl)c1 (configuration not stated) | 0 | 103 | 25 | – | 58 | – | – | –
O=[N+]([O-])c1ccc(/C=N/c2nc(-c3ccccc3)cs2)cc1 | 58 | 88 | 157 | 42 | – | – | – | –
C(=N\c1nc(-c2ccccc2)cs1)/c1ccccc1 | 0 | 68 | 12 | 33 | – | – | – | –
Cc1csc(/N=C/c2ccc([N+](=O)[O-])cc2)n1 | 42 | 126 | 76 | 50 | – | – | – | –
O=[N+]([O-])c1ccc(/C=N/c2nccs2)cc1 | 42 | 129 | 68 | 50 | – | – | – | –
Clc1ccc(/C=N/c2nccs2)cc1 | 25 | 123 | 61 | 66 | – | – | – | –
Oc1ccc(/C=N/c2nccs2)cc1 | 42 | 41 | 96 | 14 | – | – | – | –
NC(=O)CN1CCCC1=O [PIRACETAM] | – | – | – | – | – | 58 | 33 | 75
CN1[C@@H]2C[C@@H](OC(=O)[C@H](CO)c3ccccc3)C[C@H]1[C@@H]1O[C@@H]12 [SCOPOLAMINE] | 17 | – | 53 | – | – | – | – | –
